Data set [1] has as its system Blood. Nature of the data set: Metabolic stability in rhesus monkey whole blood assessed as conversion to (1R,2R)-2-((3-(((3R,4S)-N-cyclopropyl-4-(4-(2-(2,6-dichloro-4-methylphenoxy)ethoxy)phenyl)piperidine-3-carboxamido)methyl)-5-(3-methoxypropyl)phenoxy)methyl)cyclopropanecarboxylic acid after 20 mins. Type of data set: ADME, tissue-based, Macaca mulatta.
Data set [2] has as its system Blood. Nature of the data set: Metabolic stability in Sprague-Dawley rat whole blood assessed as conversion to (1R,2R)-2-((3-(((3R,4S)-N-cyclopropyl-4-(4-(2-(2,6-dichloro-4-methylphenoxy)ethoxy)phenyl)piperidine-3-carboxamido)methyl)-5-(3-methoxypropyl)phenoxy)methyl)cyclopropanecarboxylic acid after 20 mins. Type of data set: ADME, tissue-based. In a few lines: (§1)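 Prodrugs were incubated for 20 min in rat or human whole blood, or in rat or human liver S9 fraction (n = 2). The read-out was % conversion to the parent carboxylic acid.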

Data set [3] deals with Blood. Nature of the data set: Metabolic stability in human whole blood assessed as conversion to (1R,2R)-2-((3-(((3R,4S)-N-cyclopropyl-4-(4-(2-(2,6-dichloro-4-methylphenoxy)ethoxy)phenyl)piperidine-3-carboxamido)methyl)-5-(3-methoxypropyl)phenoxy)methyl)cyclopropanecarboxylic acid after 20 mins. Type of data set: ADME, tissue-based. The method in brief: as §1
For data set [4], the system named is Liver. Nature of the data set: Metabolic stability in Sprague-Dawley rat liver S9 fraction assessed as conversion to (1R,2R)-2-((3-(((3R,4S)-N-cyclopropyl-4-(4-(2-(2,6-dichloro-4-methylphenoxy)ethoxy)phenyl)piperidine-3-carboxamido)methyl)-5-(3-methoxypropyl)phenoxy)methyl)cyclopropanecarboxylic acid after 20 mins. Type of data set: ADME, subcellular. The settings on record: s9, 20 min. The method in brief:
as §1

For data set [5], the system named is Liver. Nature of the data set: Metabolic stability in human liver S9 fraction assessed as conversion to (1R,2R)-2-((3-(((3R,4S)-N-cyclopropyl-4-(4-(2-(2,6-dichloro-4-methylphenoxy)ethoxy)phenyl)piperidine-3-carboxamido)methyl)-5-(3-methoxypropyl)phenoxy)methyl)cyclopropanecarboxylic acid after 20 mins. Particulars: s9, 20 min. Type of data set: ADME, subcellular. The method in brief:
as §1

Data set [6] deals with T1, Renin (Homo sapiens, UniProt P00797).
T1 sequence (P00797 whole entry): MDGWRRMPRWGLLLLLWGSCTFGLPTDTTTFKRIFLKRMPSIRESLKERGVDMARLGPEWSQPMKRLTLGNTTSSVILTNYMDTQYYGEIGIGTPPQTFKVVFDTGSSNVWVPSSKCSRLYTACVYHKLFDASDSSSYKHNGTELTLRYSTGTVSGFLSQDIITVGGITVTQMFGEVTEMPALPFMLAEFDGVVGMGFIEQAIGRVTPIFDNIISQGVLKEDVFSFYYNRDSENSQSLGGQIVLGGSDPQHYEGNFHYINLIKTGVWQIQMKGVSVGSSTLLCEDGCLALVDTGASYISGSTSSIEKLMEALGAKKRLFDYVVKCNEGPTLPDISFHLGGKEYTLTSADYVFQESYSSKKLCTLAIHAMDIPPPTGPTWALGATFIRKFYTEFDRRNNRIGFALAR
The experiment in a line: Inhibition of human recombinant renin in human citreated-plasma.

Data set [7] has as its target Voltage-gated inwardly rectifying potassium channel KCNH2 (Homo sapiens, UniProt Q12809). Nature of the data set: Binding affinity to human ERG.
Data set [8] concerns the target T2, Cytochrome P450 3A4 (Homo sapiens, UniProt P08684). The experiment in a line: Inhibition of human CYP3A4 in human liver microsomes assessed as formation of 6beta-hydroxy-testosterone using testosterone as substrate by high throughput mass spectrometry in absence of NADPH. Type of data set: ADME, Microsome. For orientation: Liver microsomes are vesicles of endoplasmic reticulum, rich in cytochrome P450 enzymes.

Data set [9] has as its target T2, Cytochrome P450 3A4. The experiment in a line: Inhibition of human CYP3A4 in human liver microsomes assessed as formation of 6beta-hydroxy-testosterone using testosterone as substrate by high throughput mass spectrometry preincubated for 30 mins in presence of NADPH. Type of data set: ADME, Microsome.
The target of data set [10] is CYP3A4 (Homo sapiens, UniProt P08684). The experiment in a line: Ratio of IC50 for human CYP3A4 in absence of NADPH to IC50 for human CYP3A4 preincubated for 30 mins in presence of NADPH. Particulars: read-out: Ratio IC50.
Data set [11] can be described thus: Metabolic stability in dog whole blood assessed as conversion to (1R,2R)-2-((3-(((3R,4S)-N-cyclopropyl-4-(4-(2-(2,6-dichloro-4-methylphenoxy)ethoxy)phenyl)piperidine-3-carboxamido)methyl)-5-(3-methoxypropyl)phenoxy)methyl)cyclopropanecarboxylic acid after 20 mins. Type of data set: ADME, tissue-based, Canis lupus familiaris.
The target in data set [12] is T1, Renin. Nature of the data set: Inhibition of human recombinant renin in PBS buffer using tetradecapeptide at pH 7.4.
Data set [13] is described as follows: Oral bioavailability in Sprague-Dawley rat at 30 mg/kg as 0.5% methocel suspension. The settings on record: in vivo. Type of data set: ADME, organism-based.
The nature of data set [14]: AUC (0 to 24 hrs) in Sprague-Dawley rat at 30 mg/kg, po as 0.5% methocel suspension. Type of data set: ADME, organism-based. The arrangement: time < 24 hr, dose 30 mg/kg, route oral. The settings on record: plasma.
The nature of data set [15]: Oral bioavailability in Beagle dog at 3 mg/kg in 0.5% methocel. Type of data set: ADME, organism-based, Canis lupus familiaris. The settings on record: in vivo.
A short description of data set [16]: AUC (0 to 24 hrs) in Beagle dog at 3 mg/kg, po in 0.5% methocel. Type of data set: ADME, organism-based, Canis lupus familiaris. More on the design: time < 24 hr, dose 3 mg/kg, route oral. Particulars: plasma.
Data set [17] in a line: Oral bioavailability in Sprague-Dawley rat at 30 mg/kg in 60% PEG 200. Type of data set: ADME, organism-based. Particulars: in vivo.
Data set [18] can be described thus: AUC (0 to 24 hrs) in Sprague-Dawley rat at 30 mg/kg, po in 60% PEG 200. Type of data set: ADME, organism-based. More on the design: time < 24 hr, dose 30 mg/kg, route oral. The settings on record: plasma.
Data set [19] is described as follows: Oral bioavailability in Sprague-Dawley rat at 30 mg/kg in 60% PEG 200 at PH 2.5. Type of data set: ADME, organism-based. Particulars: in vivo.
Data set [20] is described as follows: AUC (0 to 24 hrs) in Sprague-Dawley rat at 30 mg/kg, po in 60% PEG 200 at PH 2.5. Type of data set: ADME, organism-based. The arrangement: time < 24 hr, dose 30 mg/kg, route oral. Particulars: plasma.
Data set [21] can be described thus: Oral bioavailability in Sprague-Dawley rat at 30 mg/kg in peanut oil. Type of data set: ADME, organism-based. The settings on record: in vivo.
Data set [22] is described as follows: AUC (0 to 24 hrs) in Sprague-Dawley rat at 30 mg/kg, po in peanut oil. Type of data set: ADME, organism-based. More on the design: time < 24 hr, dose 30 mg/kg, route oral. The settings on record: plasma.
The nature of data set [23]: Oral bioavailability in Sprague-Dawley rat at 30 mg/kg in lyposin 2. The settings on record: in vivo. Type of data set: ADME, organism-based.
Data set [24] in a line: AUC (0 to 24 hrs) in Sprague-Dawley rat at 30 mg/kg, po in lyposin 2. Type of data set: ADME, organism-based. The arrangement: time < 24 hr, dose 30 mg/kg, route oral. Particulars: plasma.
Data set [25] is described as follows: Oral bioavailability in Sprague-Dawley rat at 30 mg/kg in Na salt in 0.5% methocel. Type of data set: ADME, organism-based. The settings on record: in vivo.
The nature of data set [26]: AUC (0 to 24 hrs) in Sprague-Dawley rat at 30 mg/kg, po in Na salt in 0.5% methocel. Type of data set: ADME, organism-based. The arrangement: time < 24 hr, dose 30 mg/kg, route oral. The settings on record: plasma.
The nature of data set [27]: Oral bioavailability in Sprague-Dawley rat at 30 mg/kg in Ca salt in 0.5% methocel. The settings on record: in vivo. Type of data set: ADME, organism-based.
A short description of data set [28]: AUC (0 to 24 hrs) in Sprague-Dawley rat at 30 mg/kg, po in Ca salt in 0.5% methocel. Type of data set: ADME, organism-based. The arrangement: time < 24 hr, dose 30 mg/kg, route oral. The settings on record: plasma.
The nature of data set [29]: Bioavailability in Sprague-Dawley rat at 20 mg/kg, intra-duodenum in 5% dextrose. Type of data set: ADME, organism-based. Particulars: in vivo. The method in brief: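 Rats were dosed directly into the duodenum at 20 mg/kg in 5% dextrose, 1 mL/kg. Bioavailability was calculated for the parent carboxylic acid.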
Data set [30] in a line: Clearance in Sprague-Dawley rat at 30 mg/kg, po in 0.5% methocel and 3 to 5 mg/kg, iv in 60% PEG 200. Particulars: in vivo.

T2 sequence (P08684 whole entry): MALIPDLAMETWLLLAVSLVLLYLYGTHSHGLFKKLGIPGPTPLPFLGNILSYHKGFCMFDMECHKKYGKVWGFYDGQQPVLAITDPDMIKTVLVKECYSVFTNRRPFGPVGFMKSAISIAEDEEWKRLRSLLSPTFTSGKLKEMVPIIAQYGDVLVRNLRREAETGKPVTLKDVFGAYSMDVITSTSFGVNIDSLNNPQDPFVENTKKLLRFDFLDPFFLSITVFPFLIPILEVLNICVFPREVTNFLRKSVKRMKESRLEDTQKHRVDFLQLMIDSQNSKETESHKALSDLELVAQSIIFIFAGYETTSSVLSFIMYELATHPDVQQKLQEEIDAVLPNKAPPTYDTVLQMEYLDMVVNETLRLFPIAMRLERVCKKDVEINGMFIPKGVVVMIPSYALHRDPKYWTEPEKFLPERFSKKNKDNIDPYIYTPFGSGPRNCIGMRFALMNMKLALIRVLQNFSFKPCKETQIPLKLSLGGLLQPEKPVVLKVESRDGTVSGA
Voltage-gated inwardly rectifying potassium channel KCNH2, sequence (Q12809 whole entry): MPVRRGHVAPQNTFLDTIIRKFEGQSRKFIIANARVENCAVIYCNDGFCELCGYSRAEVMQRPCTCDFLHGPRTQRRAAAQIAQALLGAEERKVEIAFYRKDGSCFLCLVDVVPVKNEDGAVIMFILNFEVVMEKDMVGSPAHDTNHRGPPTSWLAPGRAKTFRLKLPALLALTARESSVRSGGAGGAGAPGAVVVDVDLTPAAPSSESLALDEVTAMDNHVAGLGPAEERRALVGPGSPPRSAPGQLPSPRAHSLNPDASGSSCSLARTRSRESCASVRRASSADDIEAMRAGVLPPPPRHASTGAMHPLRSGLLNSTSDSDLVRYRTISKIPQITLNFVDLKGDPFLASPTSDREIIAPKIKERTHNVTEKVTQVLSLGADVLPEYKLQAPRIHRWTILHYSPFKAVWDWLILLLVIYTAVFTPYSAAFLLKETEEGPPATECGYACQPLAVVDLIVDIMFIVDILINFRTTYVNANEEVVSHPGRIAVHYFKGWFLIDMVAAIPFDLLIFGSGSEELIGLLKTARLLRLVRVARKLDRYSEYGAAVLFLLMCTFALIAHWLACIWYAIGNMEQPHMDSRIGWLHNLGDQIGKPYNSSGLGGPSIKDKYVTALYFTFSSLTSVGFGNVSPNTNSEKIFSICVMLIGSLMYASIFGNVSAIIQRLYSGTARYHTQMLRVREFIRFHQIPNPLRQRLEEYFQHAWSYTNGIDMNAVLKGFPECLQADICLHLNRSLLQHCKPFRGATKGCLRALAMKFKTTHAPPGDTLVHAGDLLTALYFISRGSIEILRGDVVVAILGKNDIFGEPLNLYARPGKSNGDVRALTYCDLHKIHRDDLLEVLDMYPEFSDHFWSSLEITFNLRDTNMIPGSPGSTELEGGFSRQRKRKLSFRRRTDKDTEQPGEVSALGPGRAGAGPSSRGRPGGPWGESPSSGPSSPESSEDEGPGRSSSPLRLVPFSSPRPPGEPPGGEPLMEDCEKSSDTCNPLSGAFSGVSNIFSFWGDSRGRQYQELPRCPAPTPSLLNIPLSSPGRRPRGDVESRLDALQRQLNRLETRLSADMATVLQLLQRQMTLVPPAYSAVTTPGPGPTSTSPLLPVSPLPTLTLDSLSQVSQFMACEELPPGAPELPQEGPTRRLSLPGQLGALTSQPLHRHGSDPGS
CYP3A4, sequence (P08684 whole entry): as the sequence (P08684 whole entry) above

By IC50 is commonly meant the point on the concentration scale where inhibition reaches its midpoint. Usually Ki stands for a dissociation constant, usually derived from enzyme kinetics or from competition with a known ligand. For orientation: bioavailability means dose-corrected exposure relative to a reference, in per cent. What is called AUC(0-t) is exposure summed from dosing to a finite time, without extrapolation to infinity. On to `CCOC(=O)[C@H]1C[C@@H]1COc1cc(CCCOC)cc(CN(C(=O)[C@H]2CNCC[C@@H]2c2ccc(OCCOc3c(Cl)cc(C)cc3Cl)cc2)C2CC2)c1`, for which the Activity in data set [1] is on record as 15%; in data set [2], 99%; in data set [3], 3%; in data set [4], 60%; in [5] it was 56%; in data set [11], 2%. Moreover, the IC50 in data set [6] came to 11 nM; in data set [8] it was 19300 nM; in [9], 1400 nM; in data set [12], 0.064 nM. The same compound returned a Ki in data set [7] of 80 nM. Moreover, in data set [10], the IC50 shift was found to be 14. The bioavailability was found to be 52% in [13] and 6% in data set [15]. In addition, the AUC(0-t) at 24 h stood at 5.7 µM·h in data set [14] and 0.01 µM·h in data set [16].

For the compound `COCCCc1cc(CN(C(=O)[C@H]2CNCC[C@@H]2c2ccc(OCCOc3c(Cl)cc(C)cc3Cl)cc2)C2CC2)cc(OC[C@H]2C[C@@H]2C(=O)O)c1`, the IC50 in [6] was 1.1 nM; in data set [8], over 50000 nM; in [9], over 50000 nM; in [12], 0.027 nM. Also, the Ki in data set [7] was determined as 1070 nM. The bioavailability in data set [13] came to 1%; in data set [17] it was 4%; in [19], 1%; in data set [21], 1%; in [23], 0%; in [25], 1%. Besides, the bioavailability in data set [27] and in [29] was 0% each time. The exposure AUC(0-t) at 24 h in data set [14] is 0.1 µM·h; in data set [18] it was 0.5 µM·h; in data set [20], 0.1 µM·h; in data set [22] it was 0.1 µM·h; in data set [24] it was 0.03 µM·h; in [26] it was 0.1 µM·h. Further, the AUC(0-t) at 24 h in data set [28] came out at 0.3 µM·h. The same compound came in with a clearance in data set [30] of 60 mL/min/kg.

The record behind these values is ChEMBL document CHEMBL1759994, “The discovery and synthesis of potent zwitterionic inhibitors of renin” (Bioorg Med Chem Lett, 2011).
